According to PMC7657097 (Medical Mycology, 2020):
≈ marks a conversion by molar mass, not a printed value. Like-named read-outs stand apart in the source and are kept apart here.

Key:
[1] = test system: primary human nasal epithelial cells; test: Cytotoxicity test; assay type: cell-based; settings: 5 μM peptide, 3 hours at 37°C, WST-1
Outline: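 Primary human nasal epithelial cells were grown to confluency in bronchial epithelial cell medium. Cells were exposed to peptide, then washed three times with PBS. Viability was measured colorimetrically with WST-1 (10% v/v in cell medium). Controls were no peptide (100% viability) and 70% ethanol (total loss of viability). Runs were in triplicate, and treated wells were compared with no-peptide wells by two-tailed paired Student t test.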

[2] = test system: A. fumigatus; settings: EUCAST, ref [27], cited from earlier work
[3] = test system: A. fumigatus; test: Metabolic assay; assay type: cell-based, Aspergillus fumigatus; settings: for inhibition of metabolic activity: A. fumigatus strains Af293, CEA10 and DTO342-B2, 1 μM peptide, initial experiments, results not shown
Outline: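 A. fumigatus grown 4 days on PDA at 37°C; conidia scraped into saline with 0.002% Tween 20 and counted by haemocytometer. Each well held 5 × 10³ conidia, glucose (final 2%), resazurin and water-diluted peptide. Controls lacked peptide or cells; edge wells held water. Absorbance at 570 nm, corrected for the no-cell control, read repeatedly. Initial strain set tested in duplicate.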

| Compound | MIC ([2]; A. fumigatus DTO 326-I1) | MIC ([2]; A. fumigatus DTO 327-A8) | inhibition of metabolic activity [3] | also measured |
| --- | --- | --- | --- | --- |
| CCO [EtOH, ethanol] | – | – | – | cell viability, Average (%) ([1]; no peptide = 100% viability, in triplo): 17.5%; cytotoxic effect vs no peptide ([1]; two-tailed paired Student t test): increased cytotoxic activity |
| CCC(C)n1ncn(-c2ccc(N3CCN(c4ccc(OCC5COC(Cn6cncn6)(c6ccc(Cl)cc6Cl)O5)cc4)CC3)cc2)c1=O (stereo not drawn) [ITC, itraconazole] | Human patient from hematology; Resistant to ITC (>16), POS (1), Intermediate for VRC (2) mg/l | Human ICU patient; Resistant to ITC (>16), POS (0.25), VRC (>16) mg/l | – | – |
| C[C@@H](c1ncncc1F)[C@](O)(Cn1cncn1)c1ccc(F)cc1F [VRC, voriconazole] | 2 mg/L (≈ 5.73 µM) | Human ICU patient; Resistant to ITC (>16), POS (0.25), VRC (>16) mg/l | – | – |
| APKAMRRWVQRWIRRWRPKVLQKNNYL-NH2 [CR183] | – | – | inhibited the metabolic activity strongly | – |
| LLGDFFRKSKEKIGKEFKRIVQRIKDFLRNLVPRTES-NH2 [LL-37] | – | – | – | concentration at which metabolic activity is inhibited ([3]; azole-resistant A. fumigatus strains DTO 327-A8 and 326-I1, tested at 1 and 5 μM, 0.125×MM, 105 μM resazurin, 37°C, 27 h, two experiments): did not inhibit metabolic activity |
| RRWVQRWIRRWRKVAAARRWVQRWIRRWRPKV-NH2 [CR173] | – | – | inhibited the metabolic activity strongly | – |
